Reference: ChEMBL document CHEMBL1142438, “Pivaloyloxymethyl-modified isoprenoid bisphosphonates display enhanced inhibition of cellular geranylgeranylation” (Bioorg Med Chem, 2008)
Calls of active or inactive are those of the source. The rule behind the calls is not given here.

Tests used:
K562 [1] = assay: Inhibition of Rap1a protein modification in human K562 cells by Western blot relative to lovastatin; assay type: functional
Outline: (§1)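 K562 cells in suspension culture (5 × 10^6 cells/5 ml, fresh medium) exposed 24 h to 1, 2.5, 5, 10, 25 or 50 µM compound. Protein quantified by BCA, resolved on 12% SDS gel, transferred to PVDF, probed for Rap1a with primary then secondary antibody (45 min each), ECL detection.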

K562 [2] = assay: Growth inhibition of human K562 cells after 24 hrs; assay type: functional; conditions: K562, 24 h
Outline: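 K562 leukaemia cells (ATCC, grown per ATCC protocol), asynchronous suspension cultures at 5 × 10^6 cells/5 ml in fresh medium, exposed to compound for 24 h. Growth followed by 3H-thymidine incorporation. GI50 taken from quadruplicate dose–response curves.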

[3] = target: T1, Geranylgeranyl pyrophosphate synthase (Homo sapiens) (UniProt O95749); assay: Inhibition of human recombinant GGDPS expressed in BL21 gold bacteria at 10 uM relative to control; set-up: scale not given: the % may be the effect or the level left
T1 sequence (whole entry): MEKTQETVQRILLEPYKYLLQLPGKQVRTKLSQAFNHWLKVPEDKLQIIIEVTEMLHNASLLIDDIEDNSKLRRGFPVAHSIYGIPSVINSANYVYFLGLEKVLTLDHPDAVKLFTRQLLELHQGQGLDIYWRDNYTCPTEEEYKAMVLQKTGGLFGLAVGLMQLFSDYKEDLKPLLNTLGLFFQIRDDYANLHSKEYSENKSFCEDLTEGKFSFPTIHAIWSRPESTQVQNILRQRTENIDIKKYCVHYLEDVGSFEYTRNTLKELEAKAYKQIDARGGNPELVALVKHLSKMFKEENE
Outline: (§2)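 GST-tagged recombinant human GGDPS expressed in BL21 gold E. coli (IPTG induction), glutathione-affinity purified. Reaction: 20 µM FPP, 40 µM [14C]IPP in 50 mM imidazole pH 7.5, 0.5 mM MgCl2, 0.5 mM ZnCl2. 10-min inhibitor preincubation, substrates added together, 1 h at 37 °C. [14C]GGPP extracted into butanol and counted by scintillation; activity as % of control, n = 3.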

K562 [4] = assay: Inhibition of Rap1a protein modification in human K562 cells at 50 uM by Western blot; assay type: functional, cell-based
Outline: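 K562 leukemia suspension cultures (5 × 10^6 cells/5 ml, fresh medium) incubated 24 h with compound, tested over 1, 2.5, 5, 10, 25 and 50 µM. Protein quantified by BCA; lysates run on 12% gel, transferred to PVDF, probed sequentially with primary and secondary antibodies (45 min each) for Rap1a, detected by ECL chemiluminescence.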

[5] = target: T1, Geranylgeranyl pyrophosphate synthase (Homo sapiens); assay: Inhibition of human recombinant GGDPS expressed in BL21 gold bacteria at 100 uM relative to control; set-up: scale not given: the % may be the effect or the level left; outline: as §2
[6] = target: T2, Farnesyl pyrophosphate synthase (Homo sapiens) (UniProt P14324); assay: Inhibition of human recombinant FDPS expressed in BL21 gold bacteria at 100 uM relative to control; set-up: scale not given: the % may be the effect or the level left
T2 sequence (whole entry): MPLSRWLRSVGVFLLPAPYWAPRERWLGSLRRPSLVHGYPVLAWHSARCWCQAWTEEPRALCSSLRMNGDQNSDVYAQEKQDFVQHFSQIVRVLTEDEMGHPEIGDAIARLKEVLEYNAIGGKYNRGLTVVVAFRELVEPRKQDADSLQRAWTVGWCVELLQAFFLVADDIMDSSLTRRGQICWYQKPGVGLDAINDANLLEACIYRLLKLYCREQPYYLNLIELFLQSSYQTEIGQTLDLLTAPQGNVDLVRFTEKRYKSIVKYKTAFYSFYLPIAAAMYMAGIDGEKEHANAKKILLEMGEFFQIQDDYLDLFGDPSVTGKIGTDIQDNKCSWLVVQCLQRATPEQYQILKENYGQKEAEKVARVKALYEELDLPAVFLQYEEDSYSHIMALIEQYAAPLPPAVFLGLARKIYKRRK
Outline: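 GST-tagged recombinant human FDPS expressed in BL21 gold E. coli (IPTG induction), glutathione-affinity purified. Reaction: 20 µM GPP, 40 µM [14C]IPP in 50 mM Tris pH 7.7, 10 mM NaF, 2 mM MgCl2, 1 mg/mL BSA. 10-min enzyme–inhibitor preincubation, substrates added, 1 h at 37 °C. Butanol-extracted product counted by scintillation; n = 3.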

[7] = target: T3, Farnesyl pyrophosphate synthase (Homo sapiens, UniProt P14324); assay: Inhibition of human recombinant FDPS expressed in BL21 gold bacteria
T3 sequence (P14324 whole entry): T2 sequence (whole entry)
Outline: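 GST-tagged recombinant human enzyme expressed in BL21 gold bacteria (IPTG induction), purified by affinity chromatography or glutathione agarose. Reaction: 20 µM GPP, 40 µM 14C IPP in 50 mM Tris pH 7.7, 10 mM NaF, 2 mM MgCl2, 1 mg/mL BSA. 10-min preincubation with inhibitor, substrates then added; 1 h at 37 °C. Products extracted with saturated butanol; 14C incorporation by scintillation counting; n = 3.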

K562 [8] = assay: Inhibition of Rap1a protein geranylgernaylation modification in human K562 cells upto 10 uM by Western blot; assay type: functional, cell-based; outline: as §1

| SMILES | Activity (K562 [1]) [µM] | GI50 (K562 [2]) [µM] | Activity (K562 [4]) | other results |
| --- | --- | --- | --- | --- |
| CC(C)=CCC/C(C)=C\CC/C(C)=C/CC(P(=O)(O)O)P(=O)(O)O | 50 |  |  |  |
| CC(C)=CCC/C(C)=C/CC(C/C=C(\C)CCC=C(C)C)(P(=O)(O)O)P(=O)(O)O [DIGERANYL BISPHOSPHONATE] | 25 | > 100 |  |  |
| CC(C)=CCC/C(C)=C/CC(CC=C(C)C)(P(=O)(O)O)P(=O)(O)O | 25 | > 100 |  | Activity [3]: 38% |
| CC(C)=CCC/C(C)=C\CC(C/C=C(\C)CCC=C(C)C)(P(=O)(O)O)P(=O)(O)O | 25 | > 100 |  |  |
| CC(C)=CCC/C(C)=C\CC(C/C=C(\C)CCC=C(C)C)(P(=O)(OCOC(=O)C(C)(C)C)OCOC(=O)C(C)(C)C)P(=O)(OCOC(=O)C(C)(C)C)OCOC(=O)C(C)(C)C | 25 | > 100 |  |  |
| CC(C)=CCC/C(C)=C\CC(P(=O)(O)O)P(=O)(O)O | >50 | > 100 | inactive |  |
| CC(C)=CCC/C(C)=C/CC/C(C)=C/CC(P(=O)(OCOC(=O)C(C)(C)C)OCOC(=O)C(C)(C)C)P(=O)(OCOC(=O)C(C)(C)C)OCOC(=O)C(C)(C)C | 10 | 7.9 |  | Activity [3]: 96% |
| CC(C)=CCC/C(C)=C/CC(P(=O)(OCOC(=O)C(C)(C)C)OCOC(=O)C(C)(C)C)P(=O)(OCOC(=O)C(C)(C)C)OCOC(=O)C(C)(C)C | 10 | 8.1 | inactive | Activity [5]: 100%; Activity [6]: 99% |
| CC(C)=CCC/C(C)=C/CC(CC=C(C)C)(P(=O)(OCOC(=O)C(C)(C)C)OCOC(=O)C(C)(C)C)P(=O)(OCOC(=O)C(C)(C)C)OCOC(=O)C(C)(C)C | 1 | 5.2 | inactive | Activity [3]: 101% |
| CC(C)=CCC/C(C)=C\CC/C(C)=C\CC(P(=O)(O)O)P(=O)(O)O | >50 |  |  |  |
| CC(C)=CCC/C(C)=C/CC/C(C)=C\CC(P(=O)(OCOC(=O)C(C)(C)C)OCOC(=O)C(C)(C)C)P(=O)(OCOC(=O)C(C)(C)C)OCOC(=O)C(C)(C)C | >50 | 2 |  |  |
| CC(C)=CCC/C(C)=C\CC(C/C=C(/C)CCC=C(C)C)(P(=O)(OCOC(=O)C(C)(C)C)OCOC(=O)C(C)(C)C)P(=O)(OCOC(=O)C(C)(C)C)OCOC(=O)C(C)(C)C | 10 | > 100 |  |  |
| CC(C)=CCC/C(C)=C\CC(P(=O)(OCOC(=O)C(C)(C)C)OCOC(=O)C(C)(C)C)P(=O)(OCOC(=O)C(C)(C)C)OCOC(=O)C(C)(C)C | >50 | 7 | inactive |  |
| CC(C)=CCC(CC=C(C)C)(P(=O)(O)O)P(=O)(O)O | >50 | > 100 | inactive |  |
| CC(C)=CCC/C(C)=C/CC(C/C=C(\C)CCC=C(C)C)(P(=O)(OCOC(=O)C(C)(C)C)OCOC(=O)C(C)(C)C)P(=O)(OCOC(=O)C(C)(C)C)OCOC(=O)C(C)(C)C | 10 | 58 |  | Activity [3]: 96% |
| CC(C)=CCC/C(C)=C/CC(P(=O)(O)O)P(=O)(O)O | >50 | > 100 | inactive | Activity [5]: 51%; Activity [6]: 11%; IC50 [7]: 20 µM |
| CC(C)=CCC/C(C)=C\CC/C(C)=C\CC(P(=O)(OCOC(=O)C(C)(C)C)OCOC(=O)C(C)(C)C)P(=O)(OCOC(=O)C(C)(C)C)OCOC(=O)C(C)(C)C | >50 | 2.9 |  |  |
| CC(C)=CCC/C(C)=C\CC/C(C)=C/CC(P(=O)(OCOC(=O)C(C)(C)C)OCOC(=O)C(C)(C)C)P(=O)(OCOC(=O)C(C)(C)C)OCOC(=O)C(C)(C)C | 10 | 2.7 |  |  |
| CC(C)=CCC/C(C)=C\CC(CC=C(C)C)(P(=O)(O)O)P(=O)(O)O | 50 | > 100 | inactive | IC50 [7]: > 100 µM |
| CC(C)=CCC/C(C)=C\CC(C/C=C(/C)CCC=C(C)C)(P(=O)(O)O)P(=O)(O)O | 25 | > 100 |  |  |
| CC(C)=CCC(CC=C(C)C)(P(=O)(OCOC(=O)C(C)(C)C)OCOC(=O)C(C)(C)C)P(=O)(OCOC(=O)C(C)(C)C)OCOC(=O)C(C)(C)C | 5 | 7.7 |  | Activity (K562 [8]): Active |
| CC(C)=CCC/C(C)=C/CC/C(C)=C/CC(P(=O)(O)O)P(=O)(O)O | 10 | 90 |  | Activity [3]: 42% |
| CC(C)=CCC/C(C)=C/CC/C(C)=C\CC(P(=O)(O)O)P(=O)(O)O | >50 |  |  |  |
| CC(C)=CCC/C(C)=C\CC(CC=C(C)C)(P(=O)(OCOC(=O)C(C)(C)C)OCOC(=O)C(C)(C)C)P(=O)(OCOC(=O)C(C)(C)C)OCOC(=O)C(C)(C)C | 5 | 21 | inactive | Activity (K562 [8]): Active |
